What was measured:
HCT-116 [1] = assay: Cytotoxicity against human HCT-116 cells assessed as inhibition of cell proliferation measured after 72 hrs by CCK-8 assay; format: functional, cell-based; conditions: HCT-116, 72 h
Outline: (§1)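 Cells seeded at 2×10^3 per well and grown overnight in 10% FBS medium: HCT116 in McCoy's 5A, A549 and AGS in F-12K, SK-MES-1 in DMEM. Compounds added at varied concentrations with 0.1% DMSO control, 72 h at 37 °C. 10% CCK-8 for 2 h, then A450 read. Survival = (As−Ab)/(Ac−Ab)×100%. IC50 from curve fitting.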

A549 [2] = assay: Cytotoxicity against human A549 cells assessed as inhibition of cell proliferation measured after 72 hrs by CCK-8 assay; format: functional, cell-based; conditions: A549, 72 h; outline: as §1
AGS = assay: Cytotoxicity against human AGS cells assessed as inhibition of cell proliferation measured after 72 hrs by CCK-8 assay; format: functional, cell-based; outline: as §1
[3] = Cytotoxicity against human NCM460 cells assessed as inhibition of cell proliferation measured after 72 hrs by CCK-8 assay; format: toxicity, cell-based
Outline: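 NCM460 normal colonic epithelial cells seeded at 2×10^3 cells/well and grown overnight in RPMI-1640 with 10% FBS. Compounds added at a range of concentrations, 0.1% DMSO as negative control, 72 h at 37 °C. Read-out by CCK-8 (10%, 2 h) at 450 nm. Survival = (As−Ab)/(Ac−Ab)×100%; IC50 taken as concentration giving 50% inhibition of proliferation.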

HCT-116 [4] = assay: Inhibition of cell migration in human HCT-116 cells measured after 24 hrs by crystal violet staining based fluorescent inverted microscopic analysis; format: functional; conditions: dose 0.1-0.3 µM
Outline: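 Uncoated Transwell inserts were seeded with HCT116 cells (1×10^4) in the upper chamber, with complete medium below. Treated 24 h at 37 °C, 5% CO2, with 0.1, 0.2 or 0.3 μM or 0.1% DMSO. Fixed with 4% paraformaldehyde, stained with 0.1% crystal violet, migrated cells imaged and counted. At least three replicates.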

HCT-116 [5] = assay: Induction of cell cycle arrest in human HCT-116 cells assessed as accumulation of cells at G0/G1 phase at 0.1 uM measured after 24 hrs by PI/RNase staining based flow cytometry analysis (reference value: 32.88%); format: functional
HCT-116 [6] = assay: Induction of cell cycle arrest in human HCT-116 cells assessed as accumulation of cells at G2/M phase at 0.1 uM measured after 24 hrs by PI/RNase staining based flow cytometry analysis (reference value: 28.83%); format: functional
HCT-116 [7] = assay: Induction of cell cycle arrest in human HCT-116 cells assessed as accumulation of cells at G0/G1 phase at 0.2 uM measured after 24 hrs by PI/RNase staining based flow cytometry analysis (reference value: 32.88%); format: functional
HCT-116 [8] = assay: Induction of cell cycle arrest in human HCT-116 cells assessed as accumulation of cells at G2/M phase at 0.2 uM measured after 24 hrs by PI/RNase staining based flow cytometry analysis (reference value: 28.83%); format: functional
HCT-116 [9] = assay: Induction of cell cycle arrest in human HCT-116 cells assessed as accumulation of cells at G0/G1 phase at 0.3 uM measured after 24 hrs by PI/RNase staining based flow cytometry analysis (reference value: 32.88%); format: functional
HCT-116 [10] = assay: Induction of cell cycle arrest at G2/M phase in human HCT-116 cells assessed as reduction in Cdc-2 protein expression measured after 48 hrs by Western blot analysis; format: functional, cell-based; conditions: dose 0.1-0.3 µM
Outline: (§2)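 HCT116 cells given 0.1, 0.2 or 0.3 μM for 48 h, with 0.1% DMSO control. Lysates run on SDS-PAGE and blotted to PVDF. Probed with anti-Cdc2 and anti-Cyclin B1 (1:1000), β-actin as loading control, HRP secondary, and chemiluminescence. Band quantities expressed relative to control set to 1. Three independent experiments.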

HCT-116 [11] = assay: Induction of cell cycle arrest at G2/M phase in human HCT-116 cells assessed as reduction in Cyclin B1 protein expression measured after 48 hrs by Western blot analysis; format: functional, cell-based; conditions: dose 0.1-0.3 µM; outline: as §2
HCT-116 [12] = assay: Induction of autophagy in human HCT-116 cells assessed as increase in LC3-II protein expression measured after 24 hrs by Western blot analysis; format: functional, cell-based; conditions: dose 0.1-0.3 µM
Outline: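 HCT116 cells exposed for 24 h to 0.1, 0.2 or 0.3 μM. Lysed on ice and protein measured by BCA. […] Milk-blocked, probed with anti-LC3A/B or anti-phospho-SQSTM1/p62 (1:1000) plus β-actin, then HRP anti-rabbit and chemiluminescence. Bands normalised to control set to 1. Three independent experiments.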

HCT-116 [13] = assay: Induction of autophagy in human HCT-116 cells transfected with mRFP-GFP-LC3 adenovirus assessed as increase in LC3 labeling by measuring increase in number of yellow dots measured after 24 hrs by immunofluorescence staining based confocal microscopic analysis; format: functional, cell-based; conditions: dose 0.1-0.3 µM
Outline: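 HCT116 cells on glass slides were infected with mRFP-GFP-LC3 adenovirus at 50% confluence and incubated 24 h. They were then treated 24 h with 0.1–0.3 μM or 0.1% DMSO. Fixed in 4% paraformaldehyde, mounted with DAPI, and yellow LC3 puncta imaged by confocal microscopy.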

A549 [14] = assay: Induction of cell cycle arrest in human A549 cells assessed as accumulation of cells at G0/G1 phase at 0.1 uM measured after 24 hrs by PI/RNase staining based analysis (reference value: 41.91%); format: functional
A549 [15] = assay: Induction of cell cycle arrest in human A549 cells assessed as accumulation of cells at G0/G1 phase at 0.2 uM measured after 24 hrs by PI/RNase staining based analysis (reference value: 41.91%); format: functional
A549 [16] = assay: Induction of cell cycle arrest in human A549 cells assessed as accumulation of cells at S phase at 0.3 uM measured after 24 hrs by PI/RNase staining based analysis (reference value: 24.95%); format: functional
A549 [17] = assay: Induction of apoptosis in human A549 cells assessed as live cells at 0.2 uM measured after 24 hrs by Annexin V-APC/PI staining based flow cytometry analysis (reference value: 96.91%); format: functional
A549 [18] = assay: Induction of apoptosis in human A549 cells assessed as late apoptotic cells at 0.2 uM measured after 24 hrs by Annexin V-APC/PI staining based flow cytometry analysis (reference value: 0.86%); format: functional
A549 [19] = assay: Induction of apoptosis in human A549 cells assessed as early apoptotic cells at 0.3 uM measured after 24 hrs by Annexin V-APC/PI staining based flow cytometry analysis (reference value: 1.73%); format: functional
A549 [20] = assay: Induction of apoptosis in human A549 cells assessed as late apoptotic cells at 0.3 uM measured after 24 hrs by Annexin V-APC/PI staining based flow cytometry analysis (reference value: 0.86%); format: functional
[21] = Toxicity in female BALB/c nude mouse xenografted with human HCT-116 cells assessed as adverse effects at 20 to 40 mg/kg, ip administered every 2 days for 20 days; format: organism-based; conditions: in vivo, 480 h, dose 20-40 mg/kg, time 20 day
Outline: (§3)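 Female BALB/c nude mice, 5 weeks old, bearing subcutaneous HCT116 xenografts (started at 100 mm³), randomised into groups of ten. Saline-injected ip controls. Body weight monitored throughout the 20-day intraperitoneal treatment.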

[22] = Toxicity in female BALB/c nude mouse xenografted with human HCT-116 cells assessed as reduction in body weight at 20 to 40 mg/kg, ip administered every 2 days for 20 days; format: organism-based; conditions: in vivo, 480 h, dose 20-40 mg/kg, time 20 day; outline: as §3

COc1ccc(/C=C(/C(=O)N2CCN(c3ccc(C)cc3)CC2)c2cc(OC)c(OC)c(OC)c2)cc1O
IC50 (HCT-116 [1]): 227 nM | IC50 (A549 [2]): 253 nM | IC50 (AGS): 574 nM | IC50 at 72 h [3]: 1090 nM | inhibition (HCT-116 [4]): Dose-Dependent Effect | Activity (HCT-116 [5]): 34.26% | Activity (HCT-116 [6]): 33.79% | Activity (HCT-116 [7]): 34.17% | Activity (HCT-116 [8]): 44.67% | Activity (HCT-116 [9]): 5.43% | Activity (HCT-116 [10]): Dose-Dependent Effect | Activity (HCT-116 [11]): Dose-Dependent Effect | Activity (HCT-116 [12]): Dose-Dependent Effect | Activity (HCT-116 [13]): Dose-Dependent Effect | Activity (A549 [14]): 69.3% | Activity (A549 [15]): 77.73% | Activity (A549 [16]): 7.17% | Activity (A549 [17]): 76.79% | Activity (A549 [18]): 4.72% | Activity (A549 [19]): 21.09% | Activity (A549 [20]): 8.87% | Activity [21]: Non-Toxic | Activity [22]: Non-Toxic

— ChEMBL document CHEMBL5500387, “Design, synthesis of combretastatin A-4 piperazine derivatives as potential antitumor agents by inhibiting tubulin polymerization and inducing autophagy in HCT116 cells” (Eur J Med Chem, 2024)
